pIC50: −log10 of the molar value.
Columns and labels:
[1] = tested on: MDCK; experiment: Cytotoxicity in MDCK cells using MTS assay; assay type: functional, cell-based; details: Canis lupus familiaris
[2] = tested on: Influenza A virus; experiment: Inhibitory activity against influenza A3/Beijing/30/95 ([…]) virus in MDCK cells; assay type: functional, organism-based
Outline: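 MDCK cells in 96-well plates were infected with influenza ([…]) virus at 50 PFU/well and treated with serially diluted compound. IC50 was calculated from the dilution series and reported in µM as the mean of at least three independent experiments run on different days.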

Row | Structure (SMILES) | Activity [1] | pIC50 [2]
1 | O=C(NC(=S)Nc1nc(Cl)cc(Cl)n1)c1ccc(-c2ccccc2Cl)o1 | Not toxic | 4.84
2 | Cc1cc(C)nc(NC(=O)NC(=O)c2c(F)cccc2F)n1 | Not toxic | < 4.70
3 | Cc1cc(O)nc(NC(=S)NC(=O)c2ccc(Cl)nc2)n1 | Not toxic | 5.07
4 | Cc1cc(C)nc(NC(=S)NC(=O)c2cccnc2Cl)n1 | Not toxic | 5.14
5 | CC(C)(C)NC(=O)NC(=S)NC(=O)[C@H]1[C@@H](/C=C(\Cl)C(F)(F)F)C1(C)C | Not toxic | 6.29
6 | COc1cc(Cl)nc(NC(=S)NC(=O)c2ccc(Cl)nc2)n1 | Not toxic | < 4.70
7 | COc1cc(OC)n2s/c(=N\C(=O)c3cccnc3Cl)nc2n1 | Not toxic | 5.62
8 | Cc1cc(O)nc(NC(=S)NC(=O)c2ccc(-c3ccc([N+](=O)[O-])cc3)o2)n1 | Not toxic | 6.44
9 | COc1cc(C)nc(NC(=S)NC(=O)c2ccc(-c3ccc([N+](=O)[O-])cc3)o2)n1 | Not toxic | 5.91
10 | CCOc1cc(C)nc(NC(=S)NC(=O)c2ccc(-c3ccc([N+](=O)[O-])cc3)o2)n1 | Not toxic | 4.95
11 | CCOc1cc(C)nc2n/c(=N/C(=O)c3ccc(-c4ccccc4Cl)o3)sn12 | Not toxic | 6.46
12 | CC(C)(C)NC(=O)NC(=S)NC(=O)COc1ccc(Cl)cc1Cl | Not toxic | 5.78
13 | CC(C)(C)NC(=O)NC(=S)NC(=O)c1ccc(-c2ccc([N+](=O)[O-])cc2)o1 | Not toxic | 5.89
14 | COc1cc(Cl)nc2n/c(=N/C(=O)c3ccc(Cl)nc3)sn12 | Not toxic | 5.03
15 | COc1cc(C)nc(NC(=S)NC(=O)c2ccc(-c3ccccc3Cl)o2)n1 | Not toxic | < 4.70
16 | COc1cc(OC)nc(NC(=S)NC(=O)c2ccc(-c3ccc([N+](=O)[O-])cc3)o2)n1 | Not toxic | < 4.70
17 | Cc1cc(Cl)nc(NC(=O)NC(=O)c2c(F)cccc2F)n1 | Not toxic | < 4.70
18 | COc1cc(OC)nc(NC(=S)NC(=O)c2ccc(-c3ccccc3Cl)o2)n1 | Not toxic | 5.75
19 | CCOc1cc(Cl)nc(NC(=S)NC(=O)c2cccnc2Cl)n1 | Not toxic | < 4.70
20 | CC(C)(C)NC(=O)NC(=S)NC(=O)[C@@H]1[C@@H](C=C(Cl)Cl)C1(C)C | Not toxic | 6.59
21 | CCOc1cc(Cl)nc(NC(=S)NC(=O)c2ccc(-c3ccccc3Cl)o2)n1 | Not toxic | < 4.70
22 | CCOc1cc(OCC)nc(NC(=S)NC(=O)c2ccc(-c3ccccc3Cl)o2)n1 | Not toxic | 7.10
23 | COc1cc(Cl)nc(NC(=S)NC(=O)c2ccc(-c3ccccc3Cl)o2)n1 | Not toxic | 5.89

Row | Structure (SMILES) | Activity [1] | pIC50 [2]
24 | COc1cc(Cl)nc(NC(=S)NC(=O)c2cccnc2Cl)n1 | Not toxic | 5.59
25 | CC(C)(C)NC(=O)NC(=O)NC(=O)c1c(F)cccc1F | Not toxic | 4.85
26 | Cc1cc(=O)nc2nc(NC(=O)c3ccc(-c4ccc([N+](=O)[O-])cc4)o3)sn12 | Not toxic | 6.17
27 | CCOc1cc(OCC)nc(NC(=S)NC(=O)c2ccc(-c3ccc([N+](=O)[O-])cc3)o2)n1 | Not toxic | < 4.70
28 | CCOc1cc(OCC)n2s/c(=N\C(=O)c3ccc(Cl)nc3)nc2n1 | Not toxic | 7.05
29 | CC(C)(C)NC(=O)NC(=S)NC(=O)c1c(F)cccc1F | Not toxic | 5.84
30 | Cc1cc(O)nc(NC(=S)NC(=O)c2ccc(-c3ccccc3Cl)o2)n1 | Not toxic | 6.49
31 | CC(C)[C@H](C(=O)NC(=S)NC(=O)NC(C)(C)C)c1ccc(Cl)cc1 | Not toxic | 5.87
32 | CCOc1cc(OCC)n2s/c(=N\C(=O)c3ccc(-c4ccc([N+](=O)[O-])cc4)o3)nc2n1 | Not toxic | 5.28
33 | CCOc1cc(OCC)nc(NC(=S)NC(=O)c2cccnc2Cl)n1 | Not toxic | < 4.70
34 | CC(C)(C)NC(=O)NC(=S)NC(=O)c1ccc(-c2ccccc2Cl)o1 | Not toxic | 5.85
35 | COC(=O)NC(=S)NC(=O)NC(C)(C)C | Not toxic | 5.74
36 | CCOc1cc(OCC)nc(NC(=S)NC(=O)c2ccc(Cl)nc2)n1 | Not toxic | < 4.70
37 | COc1cc(OC)nc(NC(=S)NC(=O)c2cnc(Cl)c(Cl)c2)n1 | Not toxic | 4.73
38 | COc1cc(OC)nc(NC(=O)NC(=O)c2c(F)cccc2F)n1 | Not toxic | < 4.70
39 | CC(C)(C)NC(=O)NC(=O)NC(=O)c1ccccc1 | Not toxic | < 4.70
40 | COc1cc(OC)n2s/c(=N\C(=O)c3cccnc3)nc2n1 | Not toxic | < 4.70
41 | COc1cc(Cl)nc(NC(=O)NC(=O)c2c(F)cccc2F)n1 | Not toxic | 4.80
42 | COc1cc(OC)nc(NC(=S)NC(=O)c2cccnc2)n1 | Not toxic | < 4.70
43 | CCOc1cc(C)nc(NC(=S)NC(=O)c2ccc(-c3ccccc3Cl)o2)n1 | Not toxic | 5.78
44 | CC(C)(C)NC(=O)NC(=S)NC(=O)c1ccccc1 | Not toxic | 5.75
45 | COc1cc(C)nc(NC(=S)NC(=O)c2ccc(Cl)nc2)n1 | Not toxic | < 4.70
46 | CC(C)C(C(=O)NC(=O)NC(=O)NC(C)(C)C)c1ccc(Cl)cc1 (configuration not stated) | Not toxic | 4.81
